Shown are actives, neighbours in structure and some others; about 3.1% of the full set was active somewhere.
OX1R antag-1: antagonists of human orexin 1 receptor (OX1R); O43613; OX1R-expressing cells, FRET antagonist read-out; inhibition, % at 6.6 µM; 330,000 tested, 1.8% active; in the data active = inhibition mostly above about 38%, no sharp cut-off; inactive = mostly below about 40%;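 also: 0% = agonist challenge alone and 100% = reference antagonist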
Target sequence (O43613 whole entry, looked up): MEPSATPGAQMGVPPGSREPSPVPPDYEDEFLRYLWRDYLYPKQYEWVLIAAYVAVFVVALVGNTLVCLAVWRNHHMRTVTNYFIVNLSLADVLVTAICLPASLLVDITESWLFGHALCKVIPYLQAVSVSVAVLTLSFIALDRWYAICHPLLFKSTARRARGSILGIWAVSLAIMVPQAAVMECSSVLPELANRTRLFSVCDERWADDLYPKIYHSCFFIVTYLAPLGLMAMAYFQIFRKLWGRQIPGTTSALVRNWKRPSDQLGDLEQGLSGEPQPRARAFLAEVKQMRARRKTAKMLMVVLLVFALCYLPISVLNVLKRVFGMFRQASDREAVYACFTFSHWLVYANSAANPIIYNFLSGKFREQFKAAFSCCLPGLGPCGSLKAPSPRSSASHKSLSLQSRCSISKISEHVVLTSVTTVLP
OX1R antag-2: human HCRTR1 antagonism | O43613 | CHO/OX1R cells, Fluo-8 calcium fluorescence, orexin A | inhibition, % at 5 µM | 330,000 tested, 0.43% active;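 active = inhibition above its plate's threshold, mean inhibition of all tested compounds on the plate plus 3 SD, cut at about 37% in these data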;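 also: 0% = orexin A challenge wells and 100% = SB-334867-A antagonist wells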
GalR3 antag: blocks the human galanin receptor 3; O60755; HEK293 GalR3-CNG cAMP membrane potential fluorescence; galR3 body fused to GalR1 C-terminus; inhibition, % at 3 µM; 360,000 tested, 0.44% active; AID 651719;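 active = inhibition above the screen-wide average plus 3 SD, cut at about 13% in these data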;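 also: forskolin and galanin both at EC90 stimulate the cells; cAMP rise reported by CNG channel membrane potential dye signal; 0% = forskolin plus galanin with DMSO and 100% = forskolin alone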
GPR7 antagonist: human neuropeptides B/W receptor 1 antagonism; P48145; GPR7-expressing cells, fluorescence antagonist assay; inhibition, % at 4.4 µM; 290,000 tested, 1.1% active; in the data active = inhibition above about 16%, passing the limit was not always enough;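 also: cells stimulated with the agonist NPW; 0% = agonist with vehicle and 100% = vehicle without agonist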
CHO parental Ca: counter-screen: ATP calcium response change in parental CHO cells; parental CHO-K1, ATP-induced calcium, Fluo-8 fluorescence; inhibition, % at 5.6 µM; 330,000 tested, 0.63% active;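 active = inhibition above that plate's mean sample inhibition plus 3 SD, cut at about 26% in these data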;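 also: 0% = ATP-challenged DMSO wells and 100% = DMSO wells without ATP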
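Test system: untransfected parental CHO cell line; also added: ATP stimulus; dosing: 5.6 µM, single dose; signal: calcium-sensitive Fluo-8 fluorescence; measure: percent inhibition of ATP-evoked calcium rise, normalized to controls; benchmarks: low control ATP plus DMSO, high control DMSO only; replication: one well per compound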
GPR7 antag conf: human GPR7 antagonism, confirmation assay | shares compounds with GPR7 antagonist | GPR7-expressing cells, calcium fluorescence antagonist mode | inhibition, % at 4.4 µM | 2,400 tested, 52% active; in the data active = inhibition above about 24%;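 also: stimulated with the GPR7 agonist NPW; 0% = agonist plus vehicle and 100% = vehicle alone without agonist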
MCHR1 antagonist: counter-screen for GPR7 antagonists: antagonists of human MCHR1; shares compounds with GPR7 antagonist; MCHR1-expressing cells, fluorescence antagonist assay; inhibition, % at 4.4 µM; 2,400 tested, 62% active; AID 2148; in the data active = inhibition above about 22%;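 also: 0% = vehicle with agonist and 100% = vehicle without agonist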
The depositor's hits bear a star; / = no result shown.

SMILES	OX1R antag-1	OX1R antag-2	GalR3 antag	GPR7 antagonist	CHO parental Ca	GPR7 antag conf	MCHR1 antagonist
O=C(COc1ccc(C(=O)c2ccccc2)cc1)Nc1ncccc1O	6	10	2	-6	-2	/	/
C[C@@H]1COC(=O)[C@@H](CC(=O)OC(C)(C)C)C/C=C\C[C@H](CC(=O)NCCO)C(=O)N1	6	6	-5	/	1	/	/
CCCC(c1nnnn1Cc1ccco1)N1CCN(c2cc(Cl)ccc2C)CC1 (stereo unspecified)	16	5	-7	26*	-10	35*	50*
NC(=O)c1ccc(NC(=O)c2ccc(CN3CCOCC3)cc2)cc1	5	0	-3	-3	1	/	/
CC(=O)Oc1ccc2c(c1)Oc1cc(OC(C)=O)ccc1C21OC(=O)c2ccccc21	60*	106*	/	105*	101*	103*	109*
COc1ccccc1OCC(=O)Nc1c2c(nn1-c1ccccc1)CS(=O)(=O)C2	13	-1	-7	23*	-12	1	4
COc1cccc(C(O)C2OC(=O)c3ccccc32)c1OC (stereo unspecified)	9	-8	2	/	3	/	/
O=C(/C=C/c1ccc(Cl)cc1)Nc1ccc(CN2CCOCC2)cc1	25	-10	0	28*	-17	36*	55*
COc1ccc(CN2CCC(C(=O)c3ccc(Cl)cc3)CC2)cc1	2	-14	-9	-12	-12	/	/
C=CCN1C(=O)CSc2ccc(C(=O)NCc3cccs3)cc21	14	-22	6	28*	-14	10	13
COc1ccccc1CN1CC(C(=O)NCCc2ncccc2C)CCC1=O (stereo unspecified)	/	/	-5	-6	/	/	/
CCCCN1/C(=C/c2cccc[n+]2C)Sc2cc(NC(C)=O)ccc21	0	-10	-9	5	-2	/	/
Cn1c(=O)c(NCCO)c2c3c(cccc31)C(=O)c1ccccc1-2	74	103*	1	61*	96*	60*	82*
NC(=O)CC[C@H](NC(=O)c1ccc(F)cc1)C(=O)OCC(=O)Nc1ccc(N2CCOCC2)cc1	3	7	-6	-5	7	/	/
CCOc1cccc(-c2c(C(=O)N/N=C/c3ccc(C)s3)nnn2-c2nonc2N)c1	12	-9	2	-14	-3	/	/
Cc1nc(NCc2ccccn2)c2c3c(sc2n1)CCCC3	49	-34	-7	32*	-20	25*	22*
CCc1cc(C(=O)Nc2cc(Cl)ccc2N2CCN(C)CC2)sc1C	3	-40	-2	/	-28	/	/
Brc1cccc(CN2CCN(c3ncc(Cc4ccccc4)cn3)CC2)n1	/	/	-9	/	/	/	/
CC1CCN(CCOCCOc2ccc(Br)cc2Cl)CC1	19	-20	-5	29*	-15	32*	37*
COc1ccc(NC(=O)CCS(=O)(=O)c2ccccc2Cl)cc1S(=O)(=O)Nc1ccc(Cl)cc1	15	0	-6	25*	-10	23	25*
COc1ccc(NS(=O)(=O)c2cccc(C(=O)NCC(c3ccc(F)cc3)N3CCOCC3)c2)cc1 (stereo unspecified)	55*	0	-5	31*	-18	27*	11
c1ccc(CCn2nnnc2C(c2cccs2)N2CCN(Cc3ccc4c(c3)OCO4)CC2)cc1 (stereo unspecified)	12	-24	-6	22*	-8	21	34*
Cc1ccccc1Oc1ncnc2oc(-c3ccccc3)cc12	22	-33	0	29*	-33	31*	17
CN(C)c1nnnn1Cc1ccccc1	11	-8	4	-14	-7	/	/
O=C(CSc1nnc(-c2ccccc2F)n1C1CCCCC1)Nc1cc(C(=O)O)ccc1Cl	6	-1	-7	/	7	/	/
SMILES	OX1R antag-1	OX1R antag-2	GalR3 antag	GPR7 antagonist	CHO parental Ca	GPR7 antag conf	MCHR1 antagonist
CCOC(=O)c1ccc(NC(=O)Nc2ccc(F)cc2)cc1	52*	1	-9	23*	22	47*	55*
CN1c2cccc3cccc(c23)N(C)C1c1cccs1	17	-18	-4	-11	-19	/	/
S=C(NCCN1CCCCC1)Nc1ccc(Br)cc1	11	-22	-8	38*	-17	9	13
COc1ccc(N(C(=O)Cn2nnc(-c3ccccc3F)n2)C(C(=O)NCC2CCCO2)c2ccc(Cl)cc2)cc1 (stereo unspecified)	2	-18	-4	-2	-3	/	/
O=S(=O)(NCc1csc(-c2cccnc2)n1)c1cccs1	28	-6	/	3	-11	/	/
O=C(O)C12CC3CC(C1)CC(n1ncc(NCc4ccco4)c(Cl)c1=O)(C3)C2	30	-2	3	-16	-12	/	/
CCc1nn(CC(=O)N2CCN(CC)CC2)c(=O)c2cc3sccc3n12	19	-26	3	21*	-7	-9	-3
CSc1nc2ccccc2n1CC(=O)Nc1cc(C(F)(F)F)ccc1N1CCOCC1	6	-29	-6	36*	-11	38*	26*
O=C(Nc1ccc(Cl)cc1)Nc1nc(-c2ccccc2O)cs1	46	41*	-1	31*	74*	67*	62*
COc1cccc(CN(C)C(=O)CN2C(=O)NC(c3ccccc3)(c3ccccc3)C2=O)c1	10	-10	-6	/	-29	/	/
O=C(C(=O)N1CCC(CNS(=O)(=O)Cc2ccccc2)CC1)c1cccs1	/	/	-7	/	/	/	/
CCCC(CCC)C(=O)Nc1ccc2c(c1)N(C(=O)CCN1CCN(C)CC1)c1ccccc1CC2	6	-21	-7	28*	-6	28*	18
CCCN(CC(=O)Nc1ccccc1OC)C(=O)Cn1[nH]c(=O)c2ccccc2c1=O	7	-22	-6	/	-22	/	/
COCCn1c(=O)c2ccccc2c2ccccc2c1=O	18	-5	-6	-12	-1	/	/
Clc1ccc(Cn2ncc3c(N4CCCCC4)ncnc32)cc1	15	-12	-1	-9	-20	/	/
CC(C(=O)Nc1c2c(cc3c1CCC3)CCC2)N1CCCC1 (stereo unspecified)	11	-14	-12	32*	-2	21	28*
CN1CCN(CC(=O)Nc2c(C(=O)C3CC3)oc3ccccc23)CC1	12	-29	1	21*	-3	1	10
CC(=O)Nc1ccc(S(=O)(=O)NCCN2CCNC2=O)cc1Cl	22	-5	-3	-5	-5	/	/
O=S1(=O)[C@H]2C[C@H](CO)O[C@@]2(CO)CN1Cc1ccc(-c2cccc(Cl)c2)cc1	9	-3	-3	/	-10	/	/
O=[N+]([O-])c1cc(S(=O)(=O)N2CCCCCC2)ccc1Cl	/	/	-12	39*	/	63*	19
